Among the data in ChEMBL document CHEMBL5030505, “Assessment of NR4A Ligands That Directly Bind and Modulate the Orphan Nuclear Receptor Nurr1” (J Med Chem, 2020) are Activity values, retold here.

The source made the active and inactive calls. No cut-off for these calls is given here.

Holding throughout (format): cell-based
One data set concerns SK-N-BE(2). Kind of data set: Cytotoxicity against human SKNBE2 cells assessed as reduction in cell viability at 125 uM incubated for 18 hrs by Cell Titer Glo assay. The gist of the method:
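Cells seeded at 1.5 million per 10-cm dish. Next day they were replated at 10,000 cells/well and rested 4 h. Ligand or vehicle (water, ethanol or DMSO, by ligand) was added in dose-response format in quadruplicate. After 18 h, viability was read by CellTiter-Glo luminescence. Data are mean ± s.e.m., generally representative of 2 independent experiments. One-way ANOVA versus vehicle.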

The target of data set [1] is Nuclear receptor subfamily 4 group A member 2 (Homo sapiens) (UniProt P43354). Kind of data set: Modulation of full length human Nurr1 expressed in SK-N-BE(2) cells co-transfected with luciferase reporter plasmid harboring NurRE response element assessed as increase in luciferase activity at 1.95 to 125 uM incubated for 18 hrs by luciferase reporter gene assay. The conditions noted are these: SKNBE2, filed as modulator, dose 1.95-125 µM. In a few lines:
(§1)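 Transfection of SK-N-BE(2)-C cells (1:1 EMEM/F12, 10% FBS, 37°C, 5% CO2) used full-length Nurr1 alone (2 μg, no RXRα) with 3xNBRE- or 3xNurRE-luciferase reporter (6 μg) for 18 h. Cells were replated at 10,000/well for 4 h, then exposed to ligand or vehicle in quadruplicate for 18 h. Luminescence was expressed as fold over vehicle, as mean ± s.e.m. (n=4) from 2 independent experiments, one-way ANOVA against vehicle.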
A general note: In a reporter assay the amount or activity of a reporter protein is the signal.

Data set [2] shares this target. Kind of data set: Modulation of full length human Nurr1 expressed in HEK293T cells co-transfected with RXRalpha and luciferase reporter plasmid harboring NBRE response element assessed as decrease in luciferase activity at 1.95 to 125 uM incubated for 18 hrs by luciferase reporter gene assay. The conditions noted are these: filed as modulator, dose 1.95-125 µM. The gist of the method:
(§2)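 Full-length Nurr1 plasmid, alone (2 μg) or 1 μg plus full-length RXRα (1 μg), cotransfected with 3xNBRE- or 3xNurRE-luciferase reporter (6 μg) using Lipofectamine 2000, 18 h. Cells replated at 10,000/well for 4 h. Four ligand concentrations, or vehicle (water, ethanol or DMSO), added in quadruplicate for 18 h. Luciferase read. Fold change vs vehicle, mean ± s.e.m., one-way ANOVA vs vehicle.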

Data set [3] shares this target. The data set is described as follows: Modulation of full length human Nurr1 expressed in HEK293T cells co-transfected with RXRalpha and luciferase reporter plasmid harboring NurRE response element assessed as decrease in luciferase activity at 1.95 to 125 uM incubated for 18 hrs by luciferase reporter gene assay. The conditions noted are these: filed as modulator, dose 1.95-125 µM. In a few lines:
as §2

Data set [4] shares this target. The data set is described as follows: Modulation of full length human Nurr1 expressed in PC12 cells co-transfected with luciferase reporter plasmid harboring NBRE response element assessed as decrease in luciferase activity at 1.95 to 125 uM incubated for 18 hrs by luciferase reporter gene assay. The conditions noted are these: PC-12, filed as modulator, dose 1.95-125 µM. The gist of the method: (§3)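 Here PC12 cells (FK-12 medium, 15% horse serum, 2.5% FBS, 37°C, 5% CO2) received full-length Nurr1 (2 μg) without RXRα, plus 3xNBRE- or 3xNurRE-luciferase reporter (6 μg), for 18 h. Cells were replated at 10,000/well for 4 h, then treated with ligand or vehicle in quadruplicate for 18 h. Luciferase luminescence was normalized to vehicle-treated cells. Results are mean ± s.e.m. (n=4) from 2 independent experiments, with one-way ANOVA against vehicle.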

Data set [5] has the same target. Kind of data set: Modulation of full length human Nurr1 expressed in PC12 cells co-transfected with luciferase reporter plasmid harboring NurRE response element assessed as decrease in luciferase activity at 1.95 to 125 uM incubated for 18 hrs by luciferase reporter gene assay. The conditions noted are these: PC-12, filed as modulator, dose 1.95-125 µM. In a few lines: as §3

Data set [6] has the same target. Kind of data set: Modulation of full length human Nurr1 expressed in PC12 cells co-transfected with RXRalpha and luciferase reporter plasmid harboring NBRE response element assessed as decrease in luciferase activity at 1.95 to 125 uM incubated for 18 hrs by luciferase reporter gene assay. The conditions noted are these: PC-12, filed as modulator, dose 1.95-125 µM. In a few lines:
as §2

For data set [7] the target is unchanged. Kind of data set: Modulation of full length human Nurr1 expressed in PC12 cells co-transfected with RXRalpha and luciferase reporter plasmid harboring NurRE response element assessed as decrease in luciferase activity at 1.95 to 125 uM incubated for 18 hrs by luciferase reporter gene assay. The conditions noted are these: PC-12, filed as modulator, dose 1.95-125 µM. In a few lines: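 PC12 cells were grown at 37°C and 5% CO2 in […] medium with 15% horse serum and 2.5% FBS. They were transfected with full-length Nurr1 (1 μg) plus full-length RXRα (1 μg) and 3xNBRE- or 3xNurRE-luciferase reporter (6 μg) for 18 h, then replated at 10,000 cells/well for 4 h. Ligand or vehicle (water, ethanol or DMSO) was added in quadruplicate for 18 h. Luminescence was read as fold change over vehicle. Results are mean ± s.e.m., n=4, from 2 independent experiments, analysed by one-way ANOVA against vehicle.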

Data set [8] has the same target. The data set is described as follows: Modulation of full length human Nurr1 expressed in HEK293T cells co-transfected with luciferase reporter plasmid harboring NBRE response element assessed as decrease in luciferase activity at 1.95 to 125 uM incubated for 18 hrs by luciferase reporter gene assay. As to conditions: filed as modulator, dose 1.95-125 µM. In a few lines:
as §2

Data set [9] shares this target. The data set is described as follows: Modulation of full length human Nurr1 expressed in SK-N-BE(2) cells co-transfected with RXRalpha and luciferase reporter plasmid harboring NBRE response element assessed as increase in luciferase activity at 1.95 to 125 uM incubated for 18 hrs by luciferase reporter gene assay. As to conditions: SKNBE2, filed as modulator, dose 1.95-125 µM. In a few lines:
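SK-N-BE(2)-C cells were kept in 1:1 EMEM/F12 with 10% FBS at 37°C and 5% CO2. They were cotransfected with full-length Nurr1 (1 μg), full-length RXRα (1 μg) and 3xNBRE- or 3xNurRE-luc reporter (6 μg) for 18 h, replated at 10,000 cells/well for 4 h, and then treated with ligand or vehicle in quadruplicate for 18 h. The readout was luciferase luminescence as fold over vehicle, reported as mean ± s.e.m. (n=4) from 2 independent experiments, one-way ANOVA.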

For data set [10] the target is unchanged. The data set is described as follows: Modulation of full length human Nurr1 expressed in HEK293T cells co-transfected with luciferase reporter plasmid harboring NurRE response element assessed as decrease in luciferase activity at 1.95 to 125 uM incubated for 18 hrs by luciferase reporter gene assay. The conditions noted are these: filed as modulator, dose 1.95-125 µM. In a few lines:
as §2

For data set [11] the target is unchanged. The data set is described as follows: Modulation of full length human Nurr1 expressed in SK-N-BE(2) cells co-transfected with luciferase reporter plasmid harboring NBRE response element assessed as increase in luciferase activity at 1.95 to 125 uM incubated for 18 hrs by luciferase reporter gene assay. As to conditions: SKNBE2, filed as modulator, dose 1.95-125 µM. In a few lines: as §1

Data set [12] deals with SKNBE2. Kind of data set: Modulation of Gal4-fused VP16 expressed in SKNBE(2) cells co-transfected with UAS repoter gene assessed as decrease in luciferase activity at 125 uM incubated for 18 hrs by luciferase reporter gene assay. The conditions noted are these: Human alphaherpesvirus 2, filed as modulator. The gist of the method:
(§4)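 Cells in 10-cm dishes were transfected with Gal4-VP16 expression plasmid (2 μg) plus 5xUAS-luciferase reporter (2 μg) for 18 h. They were replated at 10,000 cells/well for 4 h, then given ligand or vehicle (water, ethanol or DMSO) in quadruplicate for 18 h. Luciferase was read with Britelite Plus. Fold change is versus vehicle-treated cells, with one-way ANOVA versus vehicle.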

Data set [13] deals with SKNBE2. Kind of data set: Modulation of Gal4-fused VP16 expressed in SKNBE(2) cells co-transfected with UAS repoter gene assessed as increase in luciferase activity upto 15 uM incubated for 18 hrs by luciferase reporter gene assay. As to conditions: Human alphaherpesvirus 2, filed as modulator, dose microM <=15, time 18.0 hrs. In a few lines: as §4

Chain of Nuclear receptor subfamily 4 group A member 2 (Homo sapiens) (P43354 whole entry): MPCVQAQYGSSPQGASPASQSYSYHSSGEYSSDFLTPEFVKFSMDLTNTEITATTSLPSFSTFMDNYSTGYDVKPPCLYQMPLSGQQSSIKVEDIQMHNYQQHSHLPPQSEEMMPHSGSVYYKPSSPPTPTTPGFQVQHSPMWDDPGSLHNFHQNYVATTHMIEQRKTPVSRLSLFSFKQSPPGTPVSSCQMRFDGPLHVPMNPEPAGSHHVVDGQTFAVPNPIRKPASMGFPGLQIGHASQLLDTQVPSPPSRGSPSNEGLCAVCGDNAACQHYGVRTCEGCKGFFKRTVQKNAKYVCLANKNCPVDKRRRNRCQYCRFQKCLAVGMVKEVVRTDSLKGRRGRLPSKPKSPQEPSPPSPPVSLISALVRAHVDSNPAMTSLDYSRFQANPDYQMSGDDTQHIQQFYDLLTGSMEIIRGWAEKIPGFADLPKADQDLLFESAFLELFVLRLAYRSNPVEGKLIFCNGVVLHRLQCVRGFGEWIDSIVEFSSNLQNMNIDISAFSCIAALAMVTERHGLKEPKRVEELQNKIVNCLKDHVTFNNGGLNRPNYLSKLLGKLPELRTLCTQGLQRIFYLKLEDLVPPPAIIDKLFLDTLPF

As to `CCN(CC)CCCC(C)Nc1ccnc2cc(Cl)ccc12` (stereo not drawn) [CHLOROQUINE], the Activity entry in the data set on SK-N-BE(2) was “Non-Toxic”. Moreover, the outcome in data set [1], in data set [2], in data set [3], in data set [4], in [5] and in [6] was Active. Further, the outcome (in [7]; in data set [8]; in data set [9]; in [10]; in [11]; in the data set on SKNBE2 [12]) was Active. The outcome in the data set on SKNBE2 [13] was Active.

In the case of `CCN(CC)Cc1cc(Nc2ccnc3cc(Cl)ccc23)ccc1O` [AMODIAQUINE], the Activity entry with SK-N-BE(2) is reported as “Non-Toxic”. The result in data set [1], in data set [2], in [3], in data set [4], in data set [5] and in data set [6] was Active. The outcome (in [7]; in data set [8]; in data set [9]; in data set [10]; in data set [11]; with SKNBE2 [12]) was Active. For the same compound, the outcome with SKNBE2 [13] was Active.
